Data taken from ChEMBL document CHEMBL4311951, “Potent and Preferential Degradation of CDK6 via Proteolysis Targeting Chimera Degraders” (J Med Chem, 2019).
The source made the active and inactive calls. The calls are words filed in the database; no cut-off is given here.

Legend:
[1] = target: Protein cereblon/Cyclin-dependent kinase 6 (Homo sapiens, UniProt Q00534+Q96SW2); test: Induction of CRBN-mediated CDK6 degradation in human U251 cells after 24 hrs by immunoblot analysis; format: cell-based
[2] = target: Protein cereblon/Cyclin-dependent kinase 4 (Homo sapiens, UniProt P11802+Q96SW2); test: Induction of CRBN-mediated CDK4 degradation in human U251 cells after 24 hrs by immunoblot analysis; format: cell-based
[3] = target: Protein cereblon/Cyclin-dependent kinase 1 (Homo sapiens, UniProt P06493+Q96SW2); test: Induction of CRBN-mediated CDK1 degradation in human U251 cells at 500 nM after 4 hrs […]; format: cell-based; conditions: 0.5 µM
How it was run: (§1)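 U251 cells grown to 70–80% confluency, exposed to 500 nM degrader or DMSO for 4 h. Harvested by trypsinization, washed in cold PBS, lysed in RIPA on ice 30 min. Lysates BCA-quantified, acetone-precipitated, TMT-labelled and analysed by MS2 quantitation.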

[4] = target: Protein cereblon/Cyclin-dependent kinase 2 (Homo sapiens, UniProt P24941+Q96SW2); test: Induction of CRBN-mediated CDK2 degradation in human U251 cells at 500 nM after 4 hrs by immunoblot analysis; format: cell-based; conditions: 0.5 µM
[5] = target: Protein cereblon/Cyclin-dependent kinase 5 (Homo sapiens, UniProt Q00535+Q96SW2); test: Induction of CRBN-mediated CDK5 degradation in human U251 cells at 500 nM after 4 hrs by […]; format: cell-based; conditions: 0.5 µM; how it was run: as §1
[6] = target: Protein cereblon/Cyclin-dependent kinase 9 (Homo sapiens, UniProt P50750+Q96SW2); test: Induction of CRBN-mediated CDK9 degradation in human U251 cells at 500 nM after 4 hrs […]; format: cell-based; conditions: 0.5 µM; how it was run: as §1
[7] = target: Protein cereblon/G1/S-specific cyclin-D1 (Homo sapiens, UniProt P24385+Q96SW2); test: Induction of CRBN-mediated CCND1 degradation in human U251 cells at 500 nM after 4 hrs by […]; format: cell-based; conditions: 0.5 µM; how it was run: as §1
[8] = target: Protein cereblon/Dual specificity mitogen-activated protein kinase kinase 1 (Homo sapiens, UniProt Q02750+Q96SW2); test: Induction of CRBN-mediated MEK1 degradation in human U251 cells at 500 nM after 4 hrs by immunoblot analysis; format: cell-based; conditions: 0.5 µM
[9] = target: Protein cereblon/Epidermal growth factor receptor (Homo sapiens, UniProt P00533+Q96SW2); test: Induction of CRBN-mediated EGFR degradation in human U251 cells at 500 nM after 4 hrs […]; format: cell-based; conditions: 0.5 µM; how it was run: as §1
THP-1 = test: Antiproliferative activity against human THP1 cells after 84 hrs by CCK8 assay; format: functional, cell-based
How it was run: (§2)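 Suspension haematopoietic lines seeded in triplicate in 96-well plates; drug stock added immediately to the final concentrations. After 84 h culture, CCK-8 reagent added and absorbance at OD450 nm read after 2 h incubation.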

MM1.S = test: Antiproliferative activity against human MM1S cells after 84 hrs by CCK8 assay; format: functional, cell-based; how it was run: as §2
[10] = Antiproliferative activity against human Mino cells after 84 hrs by CCK8 assay; format: functional, cell-based; how it was run: as §2
RPMI-8226 = test: Antiproliferative activity against human RPMI8226 cells after 84 hrs by CCK8 assay; format: functional, cell-based; how it was run: as §2
HL-60 = test: Antiproliferative activity against human HL60 cells after 84 hrs by CCK8 assay; format: functional, cell-based; how it was run: as §2
JeKo-1 = test: Antiproliferative activity against human JeKo1 cells after 84 hrs by CCK8 assay; format: functional, cell-based; how it was run: as §2
MCF7 [11] = test: Antiproliferative activity against palbociclib-resistant human MCF7 cells with CDK6 gene amplification after 6 days by alamarBlue assay; format: functional, cell-based
How it was run: (§3)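 Parental or palbociclib-resistant MCF-7 cells (CDK6-N2 or FAT1 knockout) exposed to serial concentrations of degrader for 6 days, then viability determined.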

MCF7 [12] = test: Antiproliferative activity against Fat1 knockout human MCF7 cells after 6 days by alamarBlue assay; format: functional, cell-based; how it was run: as §3

Sequence of Protein cereblon/Cyclin-dependent kinase 1 (P06493 whole entry): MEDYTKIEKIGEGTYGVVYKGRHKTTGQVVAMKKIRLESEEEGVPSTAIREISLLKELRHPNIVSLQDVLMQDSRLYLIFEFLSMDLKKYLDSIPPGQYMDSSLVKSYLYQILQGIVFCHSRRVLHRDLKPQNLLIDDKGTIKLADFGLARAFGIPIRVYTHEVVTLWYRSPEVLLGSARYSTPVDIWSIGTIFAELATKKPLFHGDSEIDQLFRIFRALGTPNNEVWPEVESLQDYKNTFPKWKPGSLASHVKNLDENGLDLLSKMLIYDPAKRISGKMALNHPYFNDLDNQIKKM
Sequence of Protein cereblon/Cyclin-dependent kinase 1 (Q96SW2 whole entry): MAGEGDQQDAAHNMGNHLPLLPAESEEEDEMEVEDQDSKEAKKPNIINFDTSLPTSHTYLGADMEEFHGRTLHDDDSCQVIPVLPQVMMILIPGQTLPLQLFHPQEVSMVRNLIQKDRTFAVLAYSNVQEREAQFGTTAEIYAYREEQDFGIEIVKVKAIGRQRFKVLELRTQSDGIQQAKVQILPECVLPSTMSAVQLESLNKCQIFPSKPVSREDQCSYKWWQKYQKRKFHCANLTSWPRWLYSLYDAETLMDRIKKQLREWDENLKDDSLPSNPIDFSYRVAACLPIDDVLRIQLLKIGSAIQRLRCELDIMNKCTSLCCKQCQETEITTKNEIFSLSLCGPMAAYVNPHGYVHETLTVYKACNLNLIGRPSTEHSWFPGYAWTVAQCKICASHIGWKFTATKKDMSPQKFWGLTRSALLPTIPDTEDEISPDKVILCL
Sequence of Protein cereblon/Cyclin-dependent kinase 6 (Q00534 whole entry): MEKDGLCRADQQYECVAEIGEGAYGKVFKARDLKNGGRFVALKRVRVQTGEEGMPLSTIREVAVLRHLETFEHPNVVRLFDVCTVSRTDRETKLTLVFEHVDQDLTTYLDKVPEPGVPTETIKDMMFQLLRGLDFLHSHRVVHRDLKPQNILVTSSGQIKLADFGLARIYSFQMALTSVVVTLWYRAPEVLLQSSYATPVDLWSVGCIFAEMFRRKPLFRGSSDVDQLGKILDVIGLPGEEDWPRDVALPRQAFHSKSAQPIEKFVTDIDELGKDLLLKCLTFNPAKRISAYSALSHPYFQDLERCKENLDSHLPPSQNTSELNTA
Sequence of Protein cereblon/Cyclin-dependent kinase 6 (Q96SW2 whole entry): as the sequence (Q96SW2 whole entry) above
Sequence of Protein cereblon/Epidermal growth factor receptor (P00533 whole entry): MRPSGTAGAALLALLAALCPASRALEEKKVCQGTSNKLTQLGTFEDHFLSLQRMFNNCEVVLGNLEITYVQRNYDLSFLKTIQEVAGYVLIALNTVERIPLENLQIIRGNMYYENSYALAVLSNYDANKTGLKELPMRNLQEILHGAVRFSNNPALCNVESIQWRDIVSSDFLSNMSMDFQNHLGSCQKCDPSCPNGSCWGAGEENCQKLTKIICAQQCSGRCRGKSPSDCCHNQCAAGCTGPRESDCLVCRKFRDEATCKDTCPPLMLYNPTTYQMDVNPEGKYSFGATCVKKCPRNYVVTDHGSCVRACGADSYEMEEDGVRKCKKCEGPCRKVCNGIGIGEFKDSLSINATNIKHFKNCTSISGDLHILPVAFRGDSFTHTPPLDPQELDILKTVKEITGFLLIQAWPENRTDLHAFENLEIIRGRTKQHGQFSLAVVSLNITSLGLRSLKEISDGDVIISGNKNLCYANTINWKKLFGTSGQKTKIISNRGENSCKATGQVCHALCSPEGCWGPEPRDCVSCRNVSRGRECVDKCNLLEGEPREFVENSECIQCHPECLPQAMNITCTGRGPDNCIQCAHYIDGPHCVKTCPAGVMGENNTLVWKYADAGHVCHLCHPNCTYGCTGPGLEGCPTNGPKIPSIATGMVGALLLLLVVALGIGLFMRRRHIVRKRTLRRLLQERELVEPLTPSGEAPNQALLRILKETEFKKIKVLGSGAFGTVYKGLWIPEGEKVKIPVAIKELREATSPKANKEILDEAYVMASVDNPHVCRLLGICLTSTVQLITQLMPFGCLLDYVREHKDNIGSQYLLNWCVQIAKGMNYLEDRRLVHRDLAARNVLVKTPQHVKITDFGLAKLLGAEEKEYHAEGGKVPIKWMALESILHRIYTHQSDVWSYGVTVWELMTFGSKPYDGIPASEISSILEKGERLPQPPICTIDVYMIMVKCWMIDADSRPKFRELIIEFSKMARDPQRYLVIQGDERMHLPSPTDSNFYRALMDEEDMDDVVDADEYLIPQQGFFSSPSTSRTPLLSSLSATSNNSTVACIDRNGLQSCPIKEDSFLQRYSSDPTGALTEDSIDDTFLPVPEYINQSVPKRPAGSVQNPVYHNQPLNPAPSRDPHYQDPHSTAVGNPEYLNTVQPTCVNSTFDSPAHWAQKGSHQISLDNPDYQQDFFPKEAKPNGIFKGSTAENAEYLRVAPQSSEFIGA
Sequence of Protein cereblon/Epidermal growth factor receptor (Q96SW2 whole entry): as the sequence (Q96SW2 whole entry) above
Sequence of Protein cereblon/Cyclin-dependent kinase 9 (P50750 whole entry): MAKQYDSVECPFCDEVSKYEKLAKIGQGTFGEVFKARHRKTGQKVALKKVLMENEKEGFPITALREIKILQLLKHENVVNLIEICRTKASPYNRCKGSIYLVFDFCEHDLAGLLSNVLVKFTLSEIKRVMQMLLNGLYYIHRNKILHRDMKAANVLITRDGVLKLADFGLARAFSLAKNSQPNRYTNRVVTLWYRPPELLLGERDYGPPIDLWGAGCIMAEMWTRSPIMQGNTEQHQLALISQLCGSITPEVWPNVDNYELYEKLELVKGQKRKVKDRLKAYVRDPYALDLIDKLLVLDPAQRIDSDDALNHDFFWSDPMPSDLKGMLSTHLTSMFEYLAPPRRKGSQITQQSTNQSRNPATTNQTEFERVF
Sequence of Protein cereblon/Cyclin-dependent kinase 9 (Q96SW2 whole entry): as the sequence (Q96SW2 whole entry) above
Sequence of Protein cereblon/Cyclin-dependent kinase 5 (Q00535 whole entry): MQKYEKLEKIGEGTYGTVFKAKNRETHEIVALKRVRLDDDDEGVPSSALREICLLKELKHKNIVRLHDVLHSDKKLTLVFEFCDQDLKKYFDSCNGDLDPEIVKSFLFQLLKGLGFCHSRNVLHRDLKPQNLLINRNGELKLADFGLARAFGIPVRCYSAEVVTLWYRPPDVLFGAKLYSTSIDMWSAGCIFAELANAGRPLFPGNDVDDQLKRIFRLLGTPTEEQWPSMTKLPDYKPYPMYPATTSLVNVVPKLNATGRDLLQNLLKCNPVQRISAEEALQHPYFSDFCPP
Sequence of Protein cereblon/Cyclin-dependent kinase 5 (Q96SW2 whole entry): as the sequence (Q96SW2 whole entry) above
Sequence of Protein cereblon/G1/S-specific cyclin-D1 (P24385 whole entry): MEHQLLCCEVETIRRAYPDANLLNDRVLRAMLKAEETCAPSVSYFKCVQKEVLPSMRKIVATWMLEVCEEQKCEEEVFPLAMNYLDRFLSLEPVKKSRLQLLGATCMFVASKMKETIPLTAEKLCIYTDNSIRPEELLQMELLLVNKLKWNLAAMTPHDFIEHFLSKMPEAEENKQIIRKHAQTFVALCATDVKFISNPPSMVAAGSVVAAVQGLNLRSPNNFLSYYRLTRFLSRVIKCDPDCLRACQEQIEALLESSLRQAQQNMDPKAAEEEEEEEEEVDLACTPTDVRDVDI
Sequence of Protein cereblon/G1/S-specific cyclin-D1 (Q96SW2 whole entry): as the sequence (Q96SW2 whole entry) above
Sequence of Protein cereblon/Cyclin-dependent kinase 4 (P11802 whole entry): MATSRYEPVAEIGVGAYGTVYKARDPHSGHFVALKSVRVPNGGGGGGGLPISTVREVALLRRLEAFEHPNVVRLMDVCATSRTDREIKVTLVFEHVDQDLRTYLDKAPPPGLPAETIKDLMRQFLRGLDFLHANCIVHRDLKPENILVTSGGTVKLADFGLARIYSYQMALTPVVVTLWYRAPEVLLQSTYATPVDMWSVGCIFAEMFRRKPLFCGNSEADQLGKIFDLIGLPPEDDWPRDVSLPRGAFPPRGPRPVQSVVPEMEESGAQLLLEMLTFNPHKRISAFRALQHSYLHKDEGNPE
Sequence of Protein cereblon/Cyclin-dependent kinase 4 (Q96SW2 whole entry): as the sequence (Q96SW2 whole entry) above
Sequence of Protein cereblon/Dual specificity mitogen-activated protein kinase kinase 1 (Q02750 whole entry): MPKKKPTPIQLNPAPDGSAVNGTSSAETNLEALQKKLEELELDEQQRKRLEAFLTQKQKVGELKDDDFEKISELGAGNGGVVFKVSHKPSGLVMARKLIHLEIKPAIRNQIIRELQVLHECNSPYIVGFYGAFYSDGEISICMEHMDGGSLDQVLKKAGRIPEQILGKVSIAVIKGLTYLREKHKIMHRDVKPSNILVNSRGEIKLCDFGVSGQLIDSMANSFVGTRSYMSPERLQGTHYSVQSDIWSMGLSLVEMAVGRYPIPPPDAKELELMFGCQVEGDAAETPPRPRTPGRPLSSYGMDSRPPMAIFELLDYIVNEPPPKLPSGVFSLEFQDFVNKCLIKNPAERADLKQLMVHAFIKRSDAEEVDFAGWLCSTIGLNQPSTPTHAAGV
Sequence of Protein cereblon/Dual specificity mitogen-activated protein kinase kinase 1 (Q96SW2 whole entry): as the sequence (Q96SW2 whole entry) above

SMILES: CC(=O)c1c(C)c2cnc(Nc3ccc(N4CCN(Cc5cn(CCOCCNc6cccc7c6C(=O)N(C6CCC(=O)NC6=O)C7=O)nn5)CC4)cn3)nc2n(C2CCCC2)c1=O (configuration not stated)
- DC50 [1]: 2.1 nM
- DC50 [2]: 150 to 180 nM
- Activity [3]: Not Active
- Activity [4]: Not Active
- Activity [5]: Not Active
- Activity [6]: Not Active
- Activity [7]: Not Active
- Activity [8]: Not Active
- Activity [9]: Not Active
- Activity (THP-1): Active
- IC50 (MM1.S): 10 nM
- IC50 [10]: 8 nM
- Activity (RPMI-8226): Active
- Activity (HL-60): Active
- Activity (JeKo-1): Active
- Activity (MCF7 [11]): Active
- Activity (MCF7 [12]): Active
